Data reported in ChEMBL document CHEMBL1125347, “Synthesis of novel MPTP analogs as potential monoamine oxidase B (MAO-B) inhibitors” (J Med Chem, 1992).
pKi: −log10 of the molar value.

Legend:
[1] = target: T1, Amine oxidase [flavin-containing] B (Bos taurus, UniProt P56560); assay: Monoamine oxidase B Inactivation property expressed as inactivation constant (K inact).
T1 sequence (P56560 whole entry): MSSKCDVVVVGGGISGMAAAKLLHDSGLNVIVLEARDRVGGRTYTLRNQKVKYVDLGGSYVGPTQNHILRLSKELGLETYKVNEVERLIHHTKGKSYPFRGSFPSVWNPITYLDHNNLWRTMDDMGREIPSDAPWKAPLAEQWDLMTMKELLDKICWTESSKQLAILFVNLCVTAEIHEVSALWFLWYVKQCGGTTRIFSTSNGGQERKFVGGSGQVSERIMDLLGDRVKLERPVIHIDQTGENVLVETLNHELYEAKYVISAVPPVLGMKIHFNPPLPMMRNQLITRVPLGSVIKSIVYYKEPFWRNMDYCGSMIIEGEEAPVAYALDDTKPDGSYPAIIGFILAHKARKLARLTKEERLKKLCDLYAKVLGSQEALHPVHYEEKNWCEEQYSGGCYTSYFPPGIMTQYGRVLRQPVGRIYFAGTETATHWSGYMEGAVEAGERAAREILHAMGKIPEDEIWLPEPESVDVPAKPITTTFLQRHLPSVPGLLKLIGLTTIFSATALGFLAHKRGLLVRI

[2] = target: T1, Amine oxidase [flavin-containing] B; assay: Inhibitory constant against monoamine Oxidase(MAO-B).
[3] = target: T1, Amine oxidase [flavin-containing] B; assay: Inhibitory constant against monoamine Oxidase (MAO-B); Not active
[4] = target: T1, Amine oxidase [flavin-containing] B; assay: Monoamine oxidase B Inactivation property expressed as inactivation constant (K inact); Not active
[5] = target: T1, Amine oxidase [flavin-containing] B; assay: Monoamine oxidase B Inactivation property expressed as inactivation constant (K inact) was determined at a concentration of 300-1500 uM
[6] = Kinetic parameter KM (nM) for the MAO-B catalyzed oxidation of the compound.; type: ADME
Method in brief: (§1)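 Compound at 0.05-2.5 mM in 100 mM phosphate pH 7.4 was equilibrated 2 min at 37 °C, then 0.05 unit of purified beef liver MAO-B was added. Initial rates were followed by the rise in absorbance of the dihydropyridinium product. KM and Vmax came from Lineweaver-Burk plots. One unit converts 1 μmol benzylamine per min.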

[7] = Kinetic parameter Vmax (nm/min/unit of MAO-B) for the MAO-B catalyzed oxidation of the compound.; type: ADME; method in brief: as §1
[8] = target: T1, Amine oxidase [flavin-containing] B; assay: Inhibitory constant against monoamine Oxidase(MAO-B) was determined at a concentration of 300-1500 uM
[9] = target: T1, Amine oxidase [flavin-containing] B; assay: MAO-B Inactivation property expressed as inactivation constant (K inact).
[10] = target: T1, Amine oxidase [flavin-containing] B; assay: MAO-B Inactivation property expressed as inactivation constant (K inact) was determined at a concentration of 50-100 uM
[11] = target: T1, Amine oxidase [flavin-containing] B; assay: Inhibitory constant against monoamine Oxidase(MAO-B) was determined at a concentration of 50-100 uM

pKi [2] | SMILES | kinact [1] [s⁻¹] | Km [6] [µM] | Vmax [7] | further results
 | C1=C(c2ccccc2)CCN(C2CCC2)C1 |  |  |  | Ki [3]: Not Active; kinact [4]: Not Active
 | CCCN1CC=C(c2ccccc2)CC1 |  | 2000 | 7 | kinact [5]: 0.001 s⁻¹; pKi [8]: 2.30
3.09 | CN1CC=C(C#Cc2ccccc2)CC1 |  |  |  | kinact [9]: 0.00533 s⁻¹
3.48 | C=CC1=CCN(C)CC1 | 0.00133 | 80 | 190 | 
3.81 | C#CC1=CCN(C)CC1 |  | 861 | 684 | kinact [9]: 0.000833 s⁻¹
 | CN1CC=C(c2ccccc2)CC1 |  | 390 | 204 | 
 | C#CCN1CC=C(c2ccccc2)CC1 |  |  |  | kinact [10]: 0.004 s⁻¹; pKi [11]: 3.76

SMILES | pKi [2] | kinact [1] [s⁻¹] | Km [6] [µM] | Vmax [7] | further results
C1=C(c2ccccc2)CCN(C2CCCC2)C1 | 3.76 | 0.00075 |  |  | 
C=CCN1CC=C(c2ccccc2)CC1 | 3.57 | 0.000483 |  |  | 
